# Assay results pooled from the literature.
# Protocols differ between the studies behind these lines.
# Medium: plasma
SMILES,test system,conditions,half-life
O=C(/C=C/c1cccc(S(=O)(=O)Nc2ccccc2)c1)NO,human,"intravenous, 2000 mg/m², patients",1.42 h
Cc1cc(Nc2ncc(Cl)c(Nc3ccccc3S(=O)(=O)C(C)C)n2)c2c(c1C1CCN(C)CC1)C[C@@H](C)O2,human,"oral, 160 mg, single dose, fasted, healthy volunteers",34.6 h
CC(C)(O)c1ccccc1-c1ccc2[nH]c(/C=C/c3ccc(C(F)(F)F)cc3)nc2c1,male human,"oral, 50 mg, single dose, fasted, healthy volunteers",68.6 h
CS(=O)(=O)CCC#N,human,"oral, 100 mg, multiple doses, once daily",16 h
c1cnc2ccc(Nc3nc(NC4CC4)c4nc[nH]c4n3)cc2c1,human,"oral, 100 mg/m², patients",3.6 h
Cn1cc(-c2ccc(S(=O)(=O)[C@@H]3C[C@@H](C(=O)NC4(C#N)CC4)N(C(=O)C4(C(F)(F)F)CC4)C3)c(C(F)(F)F)c2)cn1,human,"oral, 1 mg, single dose, fasted, healthy volunteers",5.47 h
Cc1nc(C(=O)NCC(=O)O)c(O)c2ccc(Oc3ccccc3)cc12,human,"oral, 100 mg, single dose, healthy volunteers",11.7 h
COc1ccc([C@@H]2CN(C(=O)[C@@H](O)CO)C[C@@]2(C)[C@@H](C)O)cc1OC1CN(c2ccc(C)cn2)C1,human,"oral, 10 mg, single dose, healthy volunteers",12.6 h
C/C(=C\c1csc(C)n1)[C@@H]1C[C@@H]2O[C@]2(C)CCC[C@H](C)[C@H](O)[C@@H](C)C(=O)C(C)(C)[C@@H](O)CC(=O)N1,human,"intravenous, 20 mg/m², patients",62.2 h
C[C@@H](c1ccc2nccn2c1)n1nnc2ncc(-c3cnn(C)c3)nc21,human,"oral, 200 mg",4.2 h
COCCOc1cnc2ccn([C@H](C)c3nnc4c(F)cc(-c5cnn(C)c5)cn34)c(=O)c2c1,human,"oral, 50 mg, multiple doses, once daily, patients",15.3 h
CC(C)[C@](O)(c1ccc2cc(OC(F)F)c(OC(F)F)cc2c1)c1c[nH]nn1,female human,"oral, 600 mg, single dose",8.4 h
CCOc1ccc(Cc2cc([C@@H]3O[C@H](CO)[C@@H](O)[C@H](O)[C@H]3O)ccc2Cl)cc1,human,"oral, 10 mg, multiple doses, steady state, healthy volunteers",10.4 h
NS(=O)(=O)NCCNc1nonc1C(=NO)Nc1ccc(F)c(Br)c1,human,"oral, 300 mg, multiple doses, twice daily, steady state, patients",3.9 h
CCOc1cc2ncc(C#N)c(Nc3ccc(OCc4ccccn4)c(Cl)c3)c2cc1NC(=O)/C=C/[C@H]1CCCN1C,human,"oral, 80 mg, single dose",12.9 h
COc1cc(C(=O)NC2CCN(C)CC2)c(F)cc1Nc1ncc(C(F)(F)F)c(Oc2cccc3c2C(=O)N(C)C3)n1,human,"oral, 200 mg, multiple doses, once daily, patients",20.4 h
Nc1cc(C(F)(F)F)c(-c2cc(N3CCOCC3)nc(N3CCOCC3)n2)cn1,human,"oral, 100 mg/day, patients",30.6 h
CC(C)(C)N/[N+]([O-])=N/OC1CCN(c2ccc(C#N)cn2)CC1,male human,"oral, single dose, healthy volunteers",46 to 78 h
CO[C@H]1CC[C@H](N2C(=O)CNc3ncc(-c4ccc(C(C)(C)O)nc4)nc32)CC1,human,"oral, 15 mg, patients",3.35 h
CO[C@H]1/C=C\C=C(/C)C(=O)NC2=CC(=O)C(NCCN(C)C)=C(C[C@@H](C)C[C@H](OC)[C@H](O)[C@@H](C)/C=C(\C)[C@@H]1OC(N)=O)C2=O,human,"intravenous, 27 mg/m², patients, infusion",22.5 h
C#C[C@]1(COP(=O)(O)OP(=O)(O)OP(=O)(O)O)O[C@@H](n2cnc3c(N)nc(F)nc32)C[C@@H]1O,human,"oral, 200 mg, single dose",116 h
C[C@@H](Nc1cc(F)cc(F)c1)c1cc(C(=O)N(C)C)cc2c(=O)cc(N3CCOCC3)oc12,human,"oral, 60 mg, patients",5.2 h
O=C(Nc1c(Cl)cncc1Cl)c1ccc(OC(F)F)c(OCC2CC2)c1,human,"oral, 0.5 mg, single dose",19.9 h
OC[C@H]1O[C@@H](c2ccc(Cl)c(Cc3ccc(O[C@H]4CCOC4)cc3)c2)[C@H](O)[C@@H](O)[C@@H]1O,male human,"oral, 25 mg, multiple doses, once daily, steady state",8.44 h
CO[C@@H]1[C@H](OC(=O)N2CC(CCN3CCOCC3)C2)CC[C@]2(CO2)[C@H]1[C@@]1(C)O[C@@H]1CC=C(C)C,human,"subcutaneous, 0.2 mg, single dose, healthy volunteers",0.49 h
COc1ccc(-n2nc(C(N)=O)c3c2C(=O)N(c2ccc(N4CCCCC4=O)cc2)CC3)cc1,human,"oral, 20 mg, single dose, healthy volunteers",~13 h
CCNCCCNC/C=C\CNCCCNCC,human,"intravenous, 50 mg, patients, infusion",0.18 h
CC(C)(Sc1ccncc1-c1ccc(C#N)c2ccccc12)C(=O)O,male human,"oral, 5 mg, single dose, fasted, healthy volunteers",14.2 h
CC(C)n1cc(C#N)c2cc(-n3cc(C(=O)O)cn3)ccc21,human,"oral, 100 mg, single dose, fasted, healthy volunteers",6.6 h
Cc1nc(-c2cn3c(n2)-c2ccc(-c4cnn(C(C)(C)C(N)=O)c4)cc2OCC3)n(C(C)C)n1,human,"oral, 2 mg, patients",28.1 h
